# Compounds with a hit are over-represented: about 1.9% of the library has one in this group of screens.
# PP5 primary – PP5 phosphatase inhibitors, primary screen, biochemical, fluorescence; Serine/threonine-protein phosphatase 5 (Homo sapiens), P53041; purified PP5c, OMFP substrate fluorescence; inhibition, % at 6.7 µM; hit rate 0.18% among 320,000;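 active means inhibition above the campaign's mean inhibition across all tested compounds plus 3 SD, cut at about 9.5% in these data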;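 further: 0% = DMSO only and 100% = 100 µM cantharidin control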
# PP1 counter – PP1-alpha phosphatase inhibitors, primary screen, counter-screen for PP5 inhibitor project, biochemical, fluorescence, OMFP substrate, single point; purified PP1alpha; inhibition, % at 6.7 µM; hit rate 0.9% among 320,000; AID 2235, 2010;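 active means inhibition above the mean inhibition of all tested compounds plus 3 SD, computed separately for each screening campaign, cut at about 15% in these data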
# Target sequence (P62136 whole entry, looked up): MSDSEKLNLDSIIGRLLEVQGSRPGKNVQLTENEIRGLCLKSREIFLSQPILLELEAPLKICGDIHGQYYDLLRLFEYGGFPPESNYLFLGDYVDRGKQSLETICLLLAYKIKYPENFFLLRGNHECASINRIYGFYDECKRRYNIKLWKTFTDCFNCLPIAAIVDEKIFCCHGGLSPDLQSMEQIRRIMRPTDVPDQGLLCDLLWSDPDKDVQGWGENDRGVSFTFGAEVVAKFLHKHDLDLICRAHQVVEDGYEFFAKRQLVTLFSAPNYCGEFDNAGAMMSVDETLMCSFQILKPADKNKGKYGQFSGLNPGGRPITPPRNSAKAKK
# Scp1 inh – Scp-1 phosphatase inhibitors, primary screen, biochemical, colorimetric, uHTS. Recombinant Scp1, phosphopeptide, malachite green phosphate absorbance. inhibition, % at 20 µM. hit rate 0.88% among 340,000. AID 493091, 2011;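 active means inhibition above about 50% at 20 µM, limit read from the data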;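 further: plate controls were DMSO wells with enzyme for no effect and wells lacking enzyme for full effect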
#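 Test system: SCP-1 phosphatase catalytic domain, residues 76-261; measured by: colorimetric phosphate reagent with accelerator and stabiliser, absorbance at 630 nm; timing: enzyme reaction 45 min at room temperature, colour 5 min, stabilisation 30 min; also added: Phosphorylated 17-residue peptide substrate; compound dosing: one concentration, 20 µM, with 1.0% DMSO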
# LMPTP inh – LMPTP phosphatase inhibitors, primary screen, biochemical, fluorescence intensity, uHTS; recombinant LMPTP-A, OMFP fluorogenic substrate; hit rate 0.22% among 360,000; inhibition, % at 20 µM;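 active means compounds that cut the enzyme signal by at least half of the control window in the single-dose screen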;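 further: plate controls were DMSO wells with enzyme plus substrate for no effect and substrate without enzyme for full effect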
# Target sequence (P24666 whole entry, looked up): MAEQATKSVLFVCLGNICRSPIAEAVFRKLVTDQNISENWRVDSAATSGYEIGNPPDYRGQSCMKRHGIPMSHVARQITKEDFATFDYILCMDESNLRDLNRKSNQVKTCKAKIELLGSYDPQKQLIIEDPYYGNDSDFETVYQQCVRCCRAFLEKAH
#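 Test system: LMPTP-A phosphatase enzyme. Amount: LMPTP-A at 0.625 nM final in the reaction. Reagent: OMFP substrate, 400 µM final. Times: 50 min at room temperature. Signal: endpoint fluorescence intensity from OMFP dephosphorylation. Read-out basis: % inhibition. Benchmarks: no-enzyme and uninhibited controls.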
# STEP block – STEP phosphatase inhibitors, primary screen, biochemical, fluorescence intensity, uHTS. Tyrosine-protein phosphatase non-receptor type 5 (Homo sapiens), P54829. recombinant STEP, OMFP fluorogenic substrate. inhibition, % at 20 µM. hit rate 0.25% among 360,000. AID 588621, 2011;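 active means inhibition at 20 µM, scaled per plate between control wells, above about 37%, limit read from the data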;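 further: 0% = DMSO with enzyme and substrate and 100% = substrate only without enzyme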
#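 System: STEP phosphatase, cell-free reaction; Buffer or medium: Bis-Tris pH 6.0 buffer with DTT, detergent; Incubation: 20 min at room temperature, dark; Measured by: fluorescence, 480/540 nm.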
# PP1 inh confirm – PP1 phosphatase inhibitors, confirmation, biochemical, fluorescence, OMFP substrate, triplicate | purified PP1alpha | hit rate 52% among 1,900 | shares compounds with PP1 counter | inhibition, % at 6.7 µM | AID 2358, 2010;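 active means mean PP1 inhibition above a set limit taken from the earlier primary screen, cut at about 15% in these data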
# PP5 counter – PP5 phosphatase inhibition by PP1 hits, confirmation, counter-screen for PP1 inhibitor project, biochemical, fluorescence, triplicate; shares compounds with PP1 counter; purified PP5c, OMFP fluorescence; AID 2360, 2010; inhibition, % at 6.7 µM; hit rate 4% among 1,900;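 active means mean PP5 inhibition over triplicate wells above about 9.5% taken from the earlier PP1 screen, limit read from the data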
# The depositor's hits bear a star; · = no result given.
SMILES,PP5 primary,PP1 counter,Scp1 inh,LMPTP inh,STEP block,PP1 inh confirm,PP5 counter
CCC(=O)Nc1cccc(-n2nnnc2SCC(=O)NCc2ccco2)c1,3,4,-15,-2,-2,·,·
O=C(Nc1nc(-c2ccco2)c(-c2ccco2)s1)c1cnccn1,0,23*,36,·,·,12,-2
NNC(=O)c1ccc(COc2ccc3ccccc3c2)cc1,-2,21*,1,3,5,9,-2
CC(C)(C)NC(=O)Cn1ccc(=N)c2ccccc21,1,2,-15,-2,1,·,·
CC(NC(=O)c1cc2c(=O)n(C)c3ccccc3c2n1C)c1ccc2c(c1)OCCO2 (stereo not drawn),-1,1,3,3,2,·,·
O=C1NN(c2ccc(Cl)c(Cl)c2)C(=O)/C1=C/c1cccc(OC(=O)c2cccs2)c1,2,27*,·,·,·,23*,0
COc1cccc(-c2cc3nc(-c4ccccc4)cc(=O)n3[nH]2)c1,2,21*,-8,2,1,23*,1
COc1cc(C(=O)NNC(=O)C2CCC2)cc(OC)c1OC,1,-2,12,-2,-2,·,·
CC(c1ccccc1)N1CCC(CNC(=S)Nc2cccc(Cl)c2)C1 (stereo not drawn),2,1,-5,1,4,·,·
O=C(NNC(=O)c1cccnc1SCc1cccc([N+](=O)[O-])c1)c1ccccn1,-1,20*,-2,-1,2,19*,-5
Cc1cc(C(=O)N/N=C/c2ccc([N+](=O)[O-])o2)c(C)o1,-3,0,18,1,0,·,·
CCCCCCN(C(=O)CCCCCN1C(=O)NC(c2ccc(-c3ccccc3)cc2)C(C(=O)OCc2ccccc2)=C1C)C(C(=O)NCCCC)c1ccc(OCC(=O)OC)c(C(=O)OC)c1 (stereo not drawn),-1,38*,·,·,·,21*,-4
Cc1c2c(c(C)n1C)C(C(=O)NC1CCCCC1)N(Cc1ccccc1)C2=O (stereo not drawn),-1,1,-5,-2,0,·,·
COc1ccc(S(=O)(=O)N(C)CC(=O)NCc2ccccc2)cc1OC,-1,1,3,-2,-3,·,·
CC(/C=C1\SC(=S)N(CCCC(=O)Nc2ccc(C(=O)O)cc2)C1=O)=C\c1ccccc1,-3,19*,-11,49*,2,11,-4
Cc1ccc(S(=O)(=O)Nc2cccc(-c3ccc(N4CCCCCC4)nn3)c2)cc1,4,18*,2,6,4,11,1
CC(=O)c1ccc2c(c1)C1C=CCC1C(c1ccc(S(=O)(=O)N3CCOCC3)cc1)N2 (stereo not drawn),-2,13,-1,3,-2,·,·
COc1ccc(C2(C)NC(=O)N(CC(=O)Nc3ccc4ccccc4c3)C2=O)cc1OC (stereo not drawn),·,·,-9,2,1,·,·
CCCCCCSc1cc(-c2nc3cnccn3c2NCc2ccccc2)ccc1OC,-3,18*,21,5,2,8,0
C=CCOC(=O)C1=C[C@H](c2csc3ccccc23)C[C@H](OCc2ccc(CO)cc2)O1,3,22*,-11,4,3,4,-2
Oc1c(C(Nc2ccccn2)c2cccnc2)cc(Cl)c2cccnc12 (stereo not drawn),3,22*,-10,10,0,19*,-3
Cc1ccc(NC(=S)N2CCN(c3ccccn3)CC2)c(C)c1,1,-3,-4,-2,1,·,·
C=CCn1c(SCC(=O)Nc2sccc2C#N)nc2sc(C)c(C)c2c1=O,0,27*,-3,1,-3,31*,-1
O=C(O)c1cccc(-n2cccc2/C=C2\NC(=O)N(Cc3ccc(F)cc3)C2=O)c1,1,2,46,4,6,·,·
Cc1ccccc1NC1c2ccccc2C(=O)N1Cc1ccco1 (stereo not drawn),0,1,-12,0,0,·,·
SMILES,PP5 primary,PP1 counter,Scp1 inh,LMPTP inh,STEP block,PP1 inh confirm,PP5 counter
Cc1noc(/C=C/c2ccco2)c1S(=O)(=O)N1CCC(C(=O)NC(C)c2ccccc2)CC1 (stereo not drawn),4,5,-5,2,5,·,·
COc1ccc(S(=O)(=O)N2CCCC2)c2ccccc12,-1,-3,-5,0,-1,·,·
COc1ccc(S(=O)(=O)N2CCOCC2)cc1NC(=O)COc1ccccc1OC,3,3,-10,0,0,·,·
CCN1C(=NCc2cc(OC)c(OC)c(OC)c2)N[C@@H](c2cccc(C(F)(F)F)c2)C(C(=O)OC)=C1C,·,·,-14,-2,-2,·,·
CC(C)c1ccc(NC(=O)Nc2cc3sccc3n2C)cc1,4,18*,-10,-2,-2,2,-6
COc1ccc(S(=O)(=O)c2c(N)n(Cc3ccco3)c3nc4ccccc4nc23)cc1,-2,19*,49,49*,7,10,0
O=C(NCc1cccnc1)c1cccc(S(=O)(=O)N2CCCC2)c1,1,3,-5,-1,-1,·,·
COCCN(C(=S)Nc1cccc(OC)c1)C1CCN(C(C)C)CC1,3,3,-2,-2,0,·,·
CCOc1ncccc1C(=O)OCC(=O)Nc1ccc(-c2nc3ccc(C)cc3s2)cc1,0,19*,6,-1,-5,29*,0
O=C(CSc1nnc(-c2ccc(O)cc2)n1Cc1ccco1)c1cccs1,4,30*,-8,1,-1,-7,-8
c1ccc(-c2nnc(-c3ccccn3)nc2NC2CCCCC2)cc1,0,21*,6,1,-1,2,-4
O=c1c(-c2c(O)cc(O)c3c(=O)cc(-c4ccc(O)cc4)oc23)c(-c2ccc(O)cc2)oc2cc(O)cc(O)c12,3,32*,53*,15,-3,16*,-2
CCN(c1ccccc1)S(=O)(=O)c1ccc(C(=O)Nc2nnc(C3CC3)o2)cc1,-2,31*,-9,-2,-2,29*,-2
COc1cc(C=Nc2c(C)cc(C)cc2C)ccc1OC(C)=O,-1,-1,1,0,-3,·,·
COCCNc1nc(Nc2ccc(C)cc2C)c2sccc2n1,·,·,·,16,1,·,·
C/C(=N\NC(=O)c1ccc([N+](=O)[O-])cc1)c1c(O)cc(C)oc1=O,0,-1,-6,-1,-5,·,·
CCC(C)c1ccccc1NC(=S)NC(=O)c1ccco1 (stereo not drawn),2,-2,-5,6,1,·,·

# From PubChem
